OX1R antag-1: human HCRTR1 antagonism. CHO/OX1R cells, Fluo-8 calcium fluorescence, orexin A. inhibition, % at 5 µM. actives 0.43% (n = 330,000). AID 434989;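 active = inhibition above its plate's threshold, mean inhibition of all tested compounds on the plate plus 3 SD, cut at about 37% in these data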;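 note: 0% = orexin A challenge wells and 100% = SB-334867-A antagonist wells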
GPR7 antagonist: blocks human GPR7 receptor signaling; P48145; GPR7-expressing cells, fluorescence antagonist assay; inhibition, % at 4.4 µM; actives 1.1% (n = 290,000); AID 1861; in the data active = inhibition above about 16%, passing the limit was not always enough;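 note: cells stimulated with the agonist NPW; 0% = agonist with vehicle and 100% = vehicle without agonist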
Target sequence (P48145 whole entry, looked up): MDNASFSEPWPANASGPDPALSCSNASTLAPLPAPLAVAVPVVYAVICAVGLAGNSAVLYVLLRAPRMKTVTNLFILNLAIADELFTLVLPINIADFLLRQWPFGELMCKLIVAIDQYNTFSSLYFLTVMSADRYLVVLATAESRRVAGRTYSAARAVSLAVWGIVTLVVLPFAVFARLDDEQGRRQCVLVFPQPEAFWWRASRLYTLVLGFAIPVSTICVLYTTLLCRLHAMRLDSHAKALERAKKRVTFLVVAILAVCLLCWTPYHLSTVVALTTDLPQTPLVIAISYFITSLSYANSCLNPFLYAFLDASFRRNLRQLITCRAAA
TAAR1 antagonist: antagonists of human TAAR1 | inhibition, % at 3 µM | AID 624466 | CHO RD-HGA16 TAAR1, Fluo-8 calcium fluorescence, antagonist | actives 1.5% (n = 360,000);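 active = inhibition above a per-plate cutoff, the mean inhibition of test compounds on that plate plus 3 SD, cut at about 49% in these data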;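 note: 0% = DMSO plus EC80 beta-PEA response and 100% = DMSO alone without agonist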
Target sequence (Q96RJ0 whole entry, looked up): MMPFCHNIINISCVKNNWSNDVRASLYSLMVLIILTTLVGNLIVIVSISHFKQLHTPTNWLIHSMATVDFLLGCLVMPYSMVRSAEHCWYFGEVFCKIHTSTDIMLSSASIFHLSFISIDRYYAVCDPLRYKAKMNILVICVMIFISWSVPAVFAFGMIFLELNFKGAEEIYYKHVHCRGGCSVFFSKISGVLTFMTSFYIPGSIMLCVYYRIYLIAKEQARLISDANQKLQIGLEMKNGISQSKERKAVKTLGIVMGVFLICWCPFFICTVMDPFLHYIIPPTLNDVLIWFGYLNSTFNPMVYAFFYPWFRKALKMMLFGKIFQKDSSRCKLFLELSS
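Assay system: CHO-derived RD-HGA16 cells stably expressing human TAAR1 plus Gα16. Timing: 140 s kinetic read after compound, 140 s after agonist. Technique: kinetic Fluo-8 calcium fluorescence measurement. Measure: % inhibition of agonist calcium response.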
OX1R antag-2: antagonists of human orexin 1 receptor (OX1R); O43613; OX1R-expressing cells, FRET antagonist read-out; inhibition, % at 6.6 µM; actives 1.8% (n = 330,000); AID 485270; in the data active = inhibition mostly above about 38%, no sharp cut-off; inactive = mostly below about 40%;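 note: 0% = agonist challenge alone and 100% = reference antagonist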
CHO parental Ca: counter-screen for OX1R antagonists: effect in parental CHO cells; parental CHO-K1, ATP-induced calcium, Fluo-8 fluorescence; inhibition, % at 5.6 µM; actives 0.63% (n = 330,000); AID 463079;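 active = inhibition above that plate's mean sample inhibition plus 3 SD, cut at about 26% in these data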;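 note: 0% = ATP-challenged DMSO wells and 100% = DMSO wells without ATP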
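Material – parental CHO cells · Reagent – ATP stimulus · Compound – single nominal dose of 5.6 µM per compound · Detection – Fluo-8 fluorescence · Read-out basis – percent inhibition of calcium signal · Controls – ATP-challenged DMSO wells low, unchallenged DMSO wells high · Repeats – no replicates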
TAAR1 ag: agonists of human TAAR1; CHO RD-HGA16 TAAR1, Fluo-8 calcium fluorescence; vehicle wells 0%, saturating PEA agonist 100%; actives 0.99% (n = 360,000); Q96RJ0; activation, % at 3 µM;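 active = activation above the mean activation of all test compounds in the run plus 3 SD, cut at about 38% in these data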
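Signal – calcium-sensitive Fluo-8 signal, excitation 470-495, emission 515-575 nm · System – RD-HGA16 (CHO) cells co-expressing Gα16 and hTAAR1 · Incubation – 17-24 h seeding, 75 min 37 °C dye, 30 min RT · Compound dosing – 3 µM single concentration · Repeats – no replicates (n 1)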
GPR7 antag cf: confirmation of human GPR7 antagonists | shares compounds with GPR7 antagonist | GPR7-expressing cells, calcium fluorescence antagonist mode | inhibition, % at 4.4 µM | actives 52% (n = 2,400) | AID 1952; in the data active = inhibition above about 24%;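 note: stimulated with the GPR7 agonist NPW; 0% = agonist plus vehicle and 100% = vehicle alone without agonist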
MCHR1 antag: MCHR1 (human) antagonism in GPR7 counter-screen; shares compounds with GPR7 antagonist; MCHR1-expressing cells, fluorescence antagonist assay; inhibition, % at 4.4 µM; actives 62% (n = 2,400); in the data active = inhibition above about 22%;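 note: 0% = vehicle with agonist and 100% = vehicle without agonist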
* hit, by the source's call; · = not tested or not shown. Only some compounds are listed: those with a hit (about 4.6% of all), similar ones and a draw of the others.

SMILES	OX1R antag-1	GPR7 antagonist	TAAR1 antagonist	OX1R antag-2	CHO parental Ca	TAAR1 ag	GPR7 antag cf	MCHR1 antag
O=C(Nc1cccc(NC(=O)c2ccc(-c3ccc(Br)cc3)o2)c1)c1ccccc1	-36	7	13	31	-9	15	·	·
N#Cc1ccc(CN2CCN(CC(=O)NCCc3ccc(Cl)cc3Cl)CC2)cc1	-24	22*	10	6	-21	9	31*	8
Cc1ccc(OCC(=O)Nc2ccc3c(c2)C(=O)NC3=O)cc1	3	28*	12	30	8	3	40*	35*
CC(=O)c1ccc(OCC(O)CN(C)CCOc2ccc(Br)cc2)cc1 (configuration not stated)	-11	23*	8	7	17	4	37*	55*
Cc1ccc(NC(=S)NCc2ccc(Cl)cc2)c(C)c1	-29	31*	-7	4	-1	0	24*	10
Cc1ccc(C(=O)Nc2ccsc2C(=O)O)cc1	1	5	2	14	-10	3	·	·
CSCCCNC(=S)N1CCN(c2ccc(C(C)=O)cc2)CC1	-2	26*	8	24	12	6	28*	31*
Cc1occc1C(=O)N/N=C/c1cccc2ccccc12	-30	2	3	24	-22	-2	·	·
O=C(COc1ccccc1)NNC(=S)NC(=O)c1ccc(Cl)cc1Cl	-22	-3	·	-2	-12	·	·	·
O=C1CCCCCN1Sc1ccccc1	-12	26*	6	4	-10	9	32*	88*
O=S(=O)(c1cccc(COc2ccc(Cl)cc2Cl)c1)N1CCOCC1	-26	12	4	8	-17	0	·	·
CN(C)S(=O)(=O)N(CC(=O)N1CCC(Cc2ccccc2)CC1)c1ccccc1	-16	-5	14	28	-11	5	·	·
Cc1c(Cl)sn(-c2ccc(Cl)cc2)c1=O	·	25*	61*	·	·	12	73*	91*
COc1cc2cnc(-c3ccccc3)c(-c3cc(OC)c(OC)c(OC)c3)c2cc1OC	-4	·	3	20	-14	12	·	·
COc1ccc(/C=C2\SC(=S)N(CCCCCC(=O)Nc3cc(C)on3)C2=O)cc1OC	-21	-10	-19	1	-11	0	·	·
COCCN(C(=O)CNC(=O)c1ccco1)C(C(=O)NC1CCCCC1)c1cccs1 (configuration not stated)	-18	-8	-11	-5	-19	2	·	·
Cc1ccc2nccc(C(=O)N3CCCC(Nc4ccc(C)c(C)c4)C3)c2c1 (configuration not stated)	27	27*	-26	38*	-31	0	-5	-9
O=C(Nc1cnn(Cc2ccc(F)cc2)c1)c1cc(-c2cccs2)on1	-12	-1	·	9	7	·	·	·
CCOc1ccc2nc(Cl)c(CN(C(=O)c3cnccn3)C3CCCC3)cc2c1	-17	-5	-3	28	-12	2	·	·
COc1ccc(Cn2nnnc2CN2CCC(c3nc4ccccc4s3)CC2)cc1	-4	29*	43	13	-4	21	36*	64*
CC(=O)Nc1cc(C(=O)NCc2ccco2)ccc1Sc1ccc(Cl)cc1	-12	4	4	8	-9	1	·	·
O=C(c1ccc(NS(=O)(=O)c2cccs2)cc1)N1CCCCC1	3	21*	-4	27	-3	8	-15	3
CC(C)c1ccc(CNC(=O)C(=O)Nc2nccs2)cc1	-11	-3	3	9	9	5	·	·
O=C(CSc1nccn1-c1ccccc1)Nc1ccc2c(c1)OCO2	4	28*	6	18	5	2	26*	24*
COC(=O)CN1C(c2ccccc2)=Nc2ccc(Cl)cc2C1c1ccccc1 (configuration not stated)	-17	28*	-8	24	-26	2	4	23*
SMILES	OX1R antag-1	GPR7 antagonist	TAAR1 antagonist	OX1R antag-2	CHO parental Ca	TAAR1 ag	GPR7 antag cf	MCHR1 antag
c1ccc(CCNc2ccnc3cc4ccccc4cc23)cc1	·	37*	-8	·	·	17	45*	75*
Nc1cc(=O)[nH]c(SCc2nnc(-c3ccccc3)o2)n1	-12	8	-3	15	-3	3	·	·
CC(CCc1ccccc1)NC(=O)COC(=O)c1ccc(S(C)(=O)=O)c([N+](=O)[O-])c1 (configuration not stated)	6	52*	20	69*	18	6	92*	48*
CCOC(=O)c1c(-c2ccc(C)cc2)csc1NC(=O)CCN1CCOCC1	-50	-13	12	10	-25	5	·	·
COc1ccc(NC(=O)CN(C)C(=O)c2cccc(S(=O)(=O)N3CCN(Cc4ccccc4)CC3)c2)cc1	-19	35*	·	15	-6	·	31*	46*
O=C(COC(=O)/C=C/c1ccc(Cl)cc1)Nc1ccc2[nH]c(=O)[nH]c2c1	1	·	-14	5	5	3	·	·
Cc1cc(N2CCN(C(c3ccccc3)c3ccccc3)CC2)n2ncnc2n1	-23	-7	35	5	-7	21	·	·
O=C(NC1CCCCC1)C(c1cccs1)N(Cc1cccs1)C(=O)c1ccco1 (configuration not stated)	-4	25*	16	39	-19	5	22	27*
CCOc1ccccc1NC(=O)C(NCC1(N2CCCCC2)CCCCC1)c1ccccc1 (configuration not stated)	-34	28*	-10	4	-26	12	25*	14
O=C(CCCCCNC(=O)N1CCn2c1nc1ccccc12)N[C@@H](C(=O)O)c1ccccc1	-2	-5	-2	2	-4	1	·	·
O=C(c1cnccn1)N(Cc1cccs1)C1(C(=O)NC2CCCC2)CCCCC1	-15	26*	-2	17	-7	1	37*	21
CC(C)CC(=O)NC(=S)Nc1ccc(S(=O)(=O)NC(C)(C)C)cc1	7	-6	13	26	-6	10	·	·
COc1cc(/C=C2\NC(=O)NC2=O)cc(Br)c1OC	0	3	1	-4	-8	7	·	·
O=C(Nc1ccc(C(=O)N2CCOCC2)cc1)Nc1ccc(Cl)cc1Cl	-3	1	20	35	7	0	·	·
CC(=O)Oc1ccc(C(c2ccc(OC(C)=O)cc2)c2ccccn2)cc1	-1	66*	-11	5	1	1	76*	47*
CCN(C(=O)COC(=O)Cn1cnc2c1c(=O)n(C)c(=O)n2C)C1CCS(=O)(=O)C1 (configuration not stated)	4	29*	-21	13	-1	5	10	12
COc1ccccc1NC(=S)N1CCN(c2nc(-c3ccccc3)cs2)CC1	-24	-7	-6	34	7	-1	·	·
N=c1n(CCO)c2ccccc2n1CCOc1ccc(Cl)cc1Cl	-14	31*	-18	18	9	9	58*	43*

Screens from PubChem.
